Source: ChEMBL document CHEMBL1152278, “Discovery of ligands for a novel target, the human telomerase RNA, based on flexible-target virtual screening and NMR” (J Med Chem, 2008)

Experiment: Binding affinity to human telomerase P2b RNA by […]
How it was run: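 hTR-P2b RNA made by in vitro T7 polymerase transcription from a synthetic DNA template. Titration was at 50 μM RNA in 20 mM sodium phosphate pH 6.7, 50 mM NaCl, 90/10% H₂O/D₂O, 15 °C, with ligand added stepwise. Kd was fitted from 800 MHz imino-proton chemical shifts under a fast-exchange model.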

Row | SMILES | Kd [µM]
1 | CN(C)CCCN1c2ccccc2[C@H]2C[C@H]2c2ccccc21 | 1100
2 | C[n+]1ccc(Nc2ccc(NC(=O)c3ccc(N)cc3)cc2)cc1 | 1100
3 | OCCOCCN1CCN(CCCN2c3ccccc3Sc3ccc(C(F)(F)F)cc32)CC1 | 1100
4 | CN1CCN2c3ncccc3Cc3ccccc3C2C1 (stereo not given) [MIRTAZAPINE] | 1500
5 | O=C(c1ccc(O)cc1)c1ccc(O)cc1 | 1500

The next compounds have a lower Kd than those just listed; values first:

Row | Kd [µM] | SMILES
6 | 570 | C[n+]1ccc(Nc2ccc(NC(=O)c3ccc(N)cc3[N+](=O)[O-])cc2)cc1
7 | 310 | N#Cc1ccc2c(c1)N(CCCN1CCN(CCO)CC1)c1ccccc1S2
8 | 450 | CN1CCN(CCCN2c3ccccc3Sc3ccc(S(=O)(=O)N(C)C)cc32)CC1 [THIOPROPERAZINE]
9 | 84 | CCN(CC)Cc1cc(Nc2c3ccccc3nc3c4ccccc4n(C)c23)ccc1O
10 | 180 | Nc1ccc(NC(=O)c2ccc(N)cc2)cc1
